Starred links: 1 amine or outer side, 2 acyl side, 3 side chain; linkers in the order of their positions; H or OH if unused. Non-standard residues stand in square brackets, D forms with d. Residues, ends and D or L forms follow the SMILES beside them. Trp(1-CMe2(2S-oxiranyl)) = CC(C)([C@H]1CO1)n1cc(C[C@H](N)C(=O)O)c2ccccc21; Trp(1-(1,1-Me2-allyl)) = C=CC(C)(C)n1cc(C[C@H](N)C(=O)O)c2ccccc21; X3 = CC(C)([C@H](O)CCl)n1cc(C[C@H](N[*:1])C(=O)[*:2])c2ccccc21; Tyr(3-NO2) = N[C@@H](Cc1ccc(O)c([N+](=O)[O-])c1)C(=O)O; X1 = COC(OC)C(C)C[C@@H](C(=O)[*:2])N(C)[*:1]; X2 = C[C@H](CO)C[C@@H](C(=O)[*:2])N(C)[*:1]; Gly(E-crotyl) = C/C=C/C[C@H](N)C(=O)O; NMeL = CN[C@@H](CC(C)C)C(=O)O
Key:
[1] = test system: Mycobacterium tuberculosis; experiment: Bactericidal activity against Mycobacterium tuberculosis H37Rv harboring LuxAB gene assessed as reduction in microbial growth by measuring reduction in relative luminescence units after 7 days by luminometric method; format: functional; settings: 168 h
Method in brief: (§1)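 Viability was read from an H37Rv luminescent reporter strain carrying plasmid pMV306hsp+LuxAB+G13+CDE. It was incubated with compound for two weeks, with luminescence read on days 7 and 14.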

[2] = test system: Mycobacterium tuberculosis; experiment: Bactericidal activity against Mycobacterium tuberculosis H37Rv harboring LuxAB gene assessed as reduction in microbial growth by measuring reduction in relative luminescence units after 14 days by luminometric method; format: functional; settings: 336 h; method in brief: as §1

Row | SMILES | MBC [1] [µM] | MBC [2] [µM]
1 | C/C=C/C[C@@H]1NC(=O)[C@H](CC(C)C)N2C(=O)[C@H](C[C@](C)(O)[C@H]2O)N(C)C(=O)[C@H](C)NC(=O)[C@H](Cc2ccc(O)c([N+](=O)[O-])c2)NC(=O)[C@H](CC(C)C)N(C)C(=O)[C@H](Cc2cn(C(C)(C)[C@H]3CO3)c3ccccc23)NC1=O | > 10 | 4.6
2 | C/C=C/C[C@@H]1NC(=O)[C@H](CC(C)C)N2C(=O)[C@H](CC(C)[C@H]2O)N(C)C(=O)[C@H](C)NC(=O)[C@H](Cc2ccc(O)c([N+](=O)[O-])c2)NC(=O)[C@H](CC(C)C)N(C)C(=O)[C@H](Cc2cn(C(C)(C)[C@H]3CO3)c3ccccc23)NC1=O (some centres undefined) | > 10 | 0.88
3 | C/C=C/C[C@@H]1NC(=O)[C@H](CC(C)C)N2C(=O)[C@H](C[C@@H](C)[C@H]2O)N(C)C(=O)[C@H](C)NC(=O)[C@H](Cc2ccc(O)c([N+](=O)[O-])c2)NC(=O)[C@H](CC(C)C)N(C)C(=O)[C@H](Cc2cn(C(C)(C)[C@H](O)CO)c3ccccc23)NC1=O | > 10 | 0.58
4 | C=CC(C)(C)n1cc(C[C@@H]2NC(=O)[C@H](C/C=C/C)NC(=O)[C@H](CC(C)C)NC(=O)[C@H](CC(C)C)N(C)C(=O)[C@H](C)NC(=O)[C@H](Cc3ccc(O)cc3)NC(=O)[C@H](CC(C)C)N(C)C2=O)c2ccccc21 (HELM PEPTIDE1{A.[meL].L.[C/C=C/C[C@H](N[*:1])C(=O)[*:2]].[C=CC(C)(C)n1cc(C[C@H](N[*:1])C(=O)[*:2])c2ccccc21].[meL].Y}$PEPTIDE1,PEPTIDE1,1:R1-7:R2$$$V2.0) | > 10 | 5.2
5 | C=CC(C)(C)n1cc(C[C@@H]2NC(=O)[C@H](C/C=C/C)NC(=O)[C@H](CC(C)C)NC(=O)[C@H](CC(C)C)N(C)C(=O)[C@H](C)NC(=O)[C@H](Cc3ccc(O)c([N+](=O)[O-])c3)NC(=O)[C@H](CC(C)C)N(C)C2=O)c2ccccc21 (cyclo(A[NMeL]L[Gly(E-crotyl)][Trp(1-(1,1-Me2-allyl))][NMeL][Tyr(3-NO2)])) | > 10 | 4.5
6 | C/C=C/C[C@@H]1NC(=O)[C@H](CC(C)C)NC(=O)[C@H](CC(C)C)N(C)C(=O)[C@H](C)NC(=O)[C@H](Cc2ccc(O)c([N+](=O)[O-])c2)NC(=O)[C@H](CC(C)C)NC(=O)[C@H](Cc2cn(C(C)(C)[C@H]3CO3)c3ccccc23)NC1=O (cyclo(A[NMeL]L[Gly(E-crotyl)][Trp(1-CMe2(2S-oxiranyl))]L[Tyr(3-NO2)])) | > 10 | 2.2
7 | C/C=C/C[C@@H]1NC(=O)[C@H](CC(C)C)NC(=O)[C@H](CC(C)C)N(C)C(=O)[C@H](C)NC(=O)[C@H](Cc2ccc(O)c([N+](=O)[O-])c2)NC(=O)[C@H](CC(C)C)N(C)C(=O)[C@H](Cc2cn(C(C)(C)[C@H]3CO3)c3ccccc23)NC1=O (cyclo(A[NMeL]L[Gly(E-crotyl)][Trp(1-CMe2(2S-oxiranyl))][NMeL][Tyr(3-NO2)])) | > 10 | 1
8 | C/C=C/C[C@@H]1NC(=O)[C@H](CC(C)C)NC(=O)[C@H](CC(C)C)N(C)C(=O)[C@H](C)NC(=O)[C@H](Cc2ccc(O)c([N+](=O)[O-])c2)NC(=O)[C@H](CC(C)C)N(C)C(=O)[C@H](Cc2cn(C(C)(C)[C@H](O)CCl)c3ccccc23)NC1=O (cyclo(A[NMeL]L[Gly(E-crotyl)][X3][NMeL][Tyr(3-NO2)])) | > 10 | 3.1
9 | C/C=C/C[C@@H]1NC(=O)[C@H](CC(C)C)NC(=O)[C@H](CC(C)C(OC)OC)N(C)C(=O)[C@H](C)NC(=O)[C@H](Cc2ccc(O)c([N+](=O)[O-])c2)NC(=O)[C@H](CC(C)C)N(C)C(=O)[C@H](Cc2cn(C(C)(C)[C@H]3CO3)c3ccccc23)NC1=O (stereo partly drawn) (cyclo(A[X1]L[Gly(E-crotyl)][Trp(1-CMe2(2S-oxiranyl))][NMeL][Tyr(3-NO2)])) | > 10 | 1.1
10 | C=CC(C)(C)n1cc(C[C@@H]2NC(=O)[C@H](C/C=C/C)NC(=O)[C@H](CC(C)C)NC(=O)[C@H](C[C@H](C)CO)N(C)C(=O)[C@H](C)NC(=O)[C@H](Cc3ccc(O)c([N+](=O)[O-])c3)NC(=O)[C@H](CC(C)C)N(C)C2=O)c2ccccc21 (cyclo(A[X2]L[Gly(E-crotyl)][Trp(1-(1,1-Me2-allyl))][NMeL][Tyr(3-NO2)])) | > 10 | 9.6
11 | NNC(=O)c1ccncc1 [ISONIAZID] | 0.99 | 4
12 | CO[C@H]1/C=C/O[C@@]2(C)Oc3c(C)c(O)c4c(O)c(c(/C=N/N5CCN(C)CC5)c(O)c4c3C2=O)NC(=O)/C(C)=C\C=C\[C@H](C)[C@H](O)[C@@H](C)[C@@H](O)[C@@H](C)[C@H](OC(C)=O)[C@@H]1C [RIFAMPIN] | 0.24 | 0.12
